Assay results as given in ChEMBL document CHEMBL1156763, “1,8-Naphthyridines VIII. Novel 5-aminoimidazo[1,2-a] [1,8]naphthyridine-6-carboxamide and 5-amino[1,2,4]triazolo[4,3-a] [1,8]naphthyridine-6-carboxamide derivatives showing potent analgesic or anti-inflammatory activity, respectively, and completely devoid of acute gastrolesivity” (Eur J Med Chem, 2010).

How the values were obtained:
Rattus norvegicus [1] = assay: Antiinflammatory activity against carrageenan-induced paw edema in Wistar rat assessed as inhibition of hind paw edema at 25 mg/kg, po administered 1 hr prior to carrageenan challenge measured after 3 hrs relative to control; format: functional
Method in brief: (§1)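 Wistar rats of either sex (250–300 g), fasted overnight, gavaged with compound in 0.5% methylcellulose. 1 h later, 0.1 mL 1% carrageenan injected subcutaneously into the plantar hind paw. Paw volume read by plethysmometer right after injection and 3 h later. Control edema set as 100, % inhibition from swelling difference. Groups of 8–10; Student's t-test.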

Mus musculus [2] = assay: Analgesic activity in Swiss mouse assessed as inhibition of acetic acid-induced writhing response at 50 mg/kg, po administered 1 hr before acetic acid challenge measured for 30 mins relative to control; format: functional
Method in brief: (§2)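 Mice of either sex (25–35 g), fasted overnight, dosed by oral gavage with test agent suspended in 0.5% methylcellulose; controls got vehicle alone. Each hind-limb full extension counted as a writhe over 30 min after the noxious agent. % inhibition from treated vs control writhing; groups of 8–10; Student's t-test. Dosing starts at 100 mg/kg, then halved stepwise.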

Rattus norvegicus [3] = assay: Antiinflammatory activity against carrageenan-induced paw edema in Wistar rat assessed as inhibition of hind paw edema at 50 mg/kg, po administered 1 hr prior to carrageenan challenge measured after 3 hrs relative to control; format: functional; method in brief: as §1
Mus musculus [4] = assay: Sedative activity in Swiss mouse assessed as inhibition of spontaneous locomotor activity at 50 mg/kg, po dose measured for every 5 mins up to 90 mins; format: organism-based; set-up: dose 50 mg/kg, route oral
Method in brief: (§3)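 Overnight-fasted mice given compound (0.5% methylcellulose) or vehicle by oral gavage, then housed singly in an activity cage. Locomotion auto-recorded in 5-min intervals for 90 min; pulses of the final 30 min scored. % inhibition versus controls; runs between 9.00 and 13.00; groups of 8–10; Student's t-test.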

Rattus norvegicus [5] = assay: Antiinflammatory activity against carrageenan-induced paw edema in Wistar rat assessed as inhibition of hind paw edema at 100 mg/kg, po administered 1 hr prior to carrageenan challenge measured after 3 hrs relative to control; format: functional; method in brief: as §1
Mus musculus [6] = assay: Analgesic activity in Swiss mouse assessed as inhibition of acetic acid-induced writhing response at 100 mg/kg, po administered 1 hr before acetic acid challenge measured for 30 mins relative to control; format: functional; method in brief: as §2
Mus musculus [7] = assay: Analgesic activity in Swiss mouse assessed as inhibition of acetic acid-induced writhing response at 25 mg/kg, po administered 1 hr before acetic acid challenge measured for 30 mins relative to control; format: functional; method in brief: as §2
Rattus norvegicus [8] = assay: Acute gastrolesivity in Wistar rat assessed as appearance of gastric damage at 200 mg/kg, po after 5 hrs; format: toxicity, organism-based, Stomach; set-up: dose 200 mg/kg, route oral; details: in vivo
Method in brief: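 Wistar rats (250–300 g), either sex, fasted overnight; compound suspended in 0.5% methylcellulose, single oral gavage at 200 mg kg^-1 (1 mL 100 g^-1). Stomachs excised 5 h later, fixed in 2% formalin, opened along greater curvature, examined by stereomicroscope by blinded observer. Reported as number of animals with gastric damage over treated animals (eight per group).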

Rattus norvegicus [9] = assay: Antiinflammatory activity against carrageenan-induced paw edema in Wistar rat assessed as inhibition of hind paw edema at 12.5 mg/kg, po administered 1 hr prior to carrageenan challenge measured after 3 hrs relative to control; format: functional; method in brief: as §1
Rattus norvegicus [10] = assay: Antiinflammatory activity against carrageenan-induced paw edema in Wistar rat assessed as inhibition of hind paw edema at 6.25 mg/kg, po administered 1 hr prior to carrageenan challenge measured after 3 hrs relative to control; format: functional; method in brief: as §1
Mus musculus [11] = assay: Analgesic activity in Swiss mouse assessed as inhibition of acetic acid-induced writhing response at 12.5 mg/kg, po administered 1 hr before acetic acid challenge measured for 30 mins relative to control; format: functional; method in brief: as §2
Mus musculus [12] = assay: Analgesic activity in Swiss mouse assessed as inhibition of acetic acid-induced writhing response at 6.25 mg/kg, po administered 1 hr before acetic acid challenge measured for 30 mins relative to control; format: functional; method in brief: as §2
Mus musculus [13] = assay: Analgesic activity in Swiss mouse assessed as inhibition of acetic acid-induced writhing response at 3.12 mg/kg, po administered 1 hr before acetic acid challenge measured for 30 mins relative to control; format: functional
Mus musculus [14] = assay: Analgesic activity in Swiss mouse assessed as inhibition of acetic acid-induced writhing response at 1.6 mg/kg, po administered 1 hr before acetic acid challenge measured for 30 mins relative to control; format: functional
Mus musculus [15] = assay: Sedative activity in Swiss mouse assessed as inhibition of spontaneous locomotor activity at 100 mg/kg, po dose measured for every 5 mins up to 90 mins; format: organism-based; set-up: dose 100 mg/kg, route oral; method in brief: as §3

Row | Compound | inhibition in vivo at 25 mg/kg (Rattus norvegicus [1]) [%] | inhibition in vivo at 50 mg/kg (Mus musculus [2]) [%] | inhibition in vivo at 50 mg/kg (Rattus norvegicus [3]) [%] | inhibition at 50 mg/kg (Mus musculus [4]) [%] | inhibition in vivo at 100 mg/kg (Rattus norvegicus [5]) [%] | inhibition in vivo at 100 mg/kg (Mus musculus [6]) [%] | inhibition in vivo at 25 mg/kg (Mus musculus [7]) [%] | Activity (Rattus norvegicus [8]) | inhibition in vivo at 12.5 mg/kg (Rattus norvegicus [9]) [%] | inhibition in vivo at 6.25 mg/kg (Rattus norvegicus [10]) [%] | inhibition in vivo at 12.5 mg/kg (Mus musculus [11]) [%] | inhibition in vivo at 6.25 mg/kg (Mus musculus [12]) [%] | inhibition in vivo at 3.12 mg/kg (Mus musculus [13]) [%] | inhibition in vivo at 1.6 mg/kg (Mus musculus [14]) [%] | inhibition at 100 mg/kg (Mus musculus [15]) [%]
1 | CCN(CC)C(=O)c1c(N(C)CC)c2cccnc2n2c(C(C)C)nnc12 | 65 | 59 | 67 | 22 | 71 | 81 | 17 | Non-toxic | 51 | 42 |  |  |  |  | 
2 | CCN(CC)C(=O)c1c(NC(C)C)c2cccnc2n2c(C(C)C)nnc12 | 75 | 54 | 75 | 64 | 81 | 83 | 33 | Non-toxic | 68 |  | 0 |  |  |  | 
3 | CCN(CC)C(=O)c1c(NCC(C)C)c2cccnc2n2c(C(C)C)nnc12 | 61 | 33 | 66 |  | 70 | 100 |  | Non-toxic | 50 | 27 |  |  |  |  | 
4 | CCC(CC)Nc1c(C(=O)N(CC)CC)c2nnc(C(C)C)n2c2ncccc12 | 47 | 75 | 47 | 84 | 50 | 91 | 58 | Non-toxic | 45 | 11 | 49 | 36 |  |  | 
5 | CCN(CC)C(=O)c1c(N2CCN(C)CC2)c2cccnc2n2c(C(C)C)nnc12 |  | 85 |  | 100 |  | 88 | 90 | Non-toxic |  |  | 92 | 83 | 85 | 39 | 
6 | CCN1CCN(c2c(C(=O)N(CC)CC)c3ncc(C)n3c3ncccc23)CC1 |  | 48 |  | 46 | 10 | 83 | 54 | Non-toxic |  |  | 0 |  |  |  | 63
7 | CCc1nnc2c(C(=O)N(CC)CC)c(N(C)CC(C)C)c3cccnc3n12 | 28 | 26 | 42 |  | 39 | 92 |  | Non-toxic | 8 |  |  |  |  |  | 60
8 | CCN(CC)C(=O)c1c(N2CCN(CCO)CC2)c2cccnc2n2ccnc12 |  | 12 |  |  | 0 | 41 |  | Non-toxic |  |  |  |  |  |  | 39
9 | CCN(C)C(=O)c1c(NC(C)C)c2cccnc2n2c(C(C)C)nnc12 |  | 0 | 0 |  | 46 | 82 |  | Non-toxic |  |  |  |  |  |  | 96
10 | CCN(CC)C(=O)c1c(N2CCN(C)CC2)c2cccnc2n2c(C)cnc12 |  | 86 |  | 20 | 0 | 85 | 83 | Non-toxic |  |  | 21 |  |  |  | 80
11 | C=CCNc1c(C(=O)N(CC)CC)c2nnc(C(C)C)n2c2ncccc12 | 52 | 28 | 49 |  | 60 | 79 |  | Non-toxic | 32 | 25 |  |  |  |  | 64
12 | CCN(CC)C(=O)c1c(N2CCN(c3ccccc3OC)CC2)c2cccnc2n2ccnc12 |  | 0 |  |  | 16 | 63 |  | Non-toxic |  |  |  |  |  |  | 86
13 | CCCN(C)c1c(C(=O)N(CC)CC)c2nnc(C(C)C)n2c2ncccc12 | 42 | 37 | 55 |  | 71 | 71 |  | Non-toxic | 44 | 23 |  |  |  |  | 62
14 | CCN(CC)C(=O)c1c(NCC(C)C)c2cccnc2n2ccnc12 |  | 48 |  | 28 | 0 | 71 | 48 | Non-toxic |  |  | 0 |  |  |  | 68
15 | CCN(CC)C(=O)c1c(N2CCN(Cc3ccccc3)CC2)c2cccnc2n2ccnc12 |  | 0 | 10 |  | 26 | 46 |  | Non-toxic |  |  |  |  |  |  | 42
16 | CCN(CC)C(=O)c1c(N2CCN(C)CC2)c2cccnc2n2c(N(C)C)cnc12 |  | 16 |  | 30 | 0 | 83 |  | Non-toxic |  |  |  |  |  |  | 44
17 | CCN1CCN(c2c(C(=O)N(CC)CC)c3nccn3c3ncccc23)CC1 |  | 30 |  |  | 5 | 80 |  | Non-toxic |  |  |  |  |  |  | 67
18 | CCOC(=O)c1cn2c(n1)c(C(=O)N(CC)CC)c(N1CCN(C)CC1)c1cccnc12 |  | 2 |  |  | 0 | 75 |  | Non-toxic |  |  |  |  |  |  | 0
19 | CCN(CC)C(=O)c1c(NC)c2cccnc2n2c(C)cnc12 |  | 0 | 20 |  | 38 | 73 |  | Non-toxic |  |  |  |  |  |  | 55
20 | CCNc1c(C(=O)N(CC)CC)c2nccn2c2ncccc12 | 25 | 2 | 26 |  | 29 | 60 |  | Non-toxic | 0 |  |  |  |  |  | 89
21 | CC(C)CNc1c(C(=O)N2CCN(C)CC2)c2nnc(C(C)C)n2c2ncccc12 |  | 29 |  |  | 0 | 48 |  | Non-toxic |  |  |  |  |  |  | 0
22 | CCN(CC)C(=O)c1c(N2CCN(Cc3ccccc3)CC2)c2cccnc2n2c(C)cnc12 |  |  |  |  | 0 | 17 |  |  |  |  |  |  |  |  | 
23 | CCN(CC)C(=O)c1c(NCC(C)C)c2cccnc2n2c(C)cnc12 |  |  |  |  | 0 | 0 |  |  |  |  |  |  |  |  | 
24 | CCN(CC)C(=O)c1c(N2CCN(C)CC2)c2cccnc2n2ccnc12 |  | 74 |  | 41 | 0 | 80 | 56 | Non-toxic |  |  | 32 |  |  |  | 77
